The nature of assay [1]: Inhibition of Enterobacter cloacae AmpC using nitrocefin as substrate after 15 mins by microtiter plate assay.
The nature of assay [2]: Inhibition of TEM-1 using nitrocefin as substrate after 15 mins by microtiter plate assay.
The test system of assay [3] is Escherichia coli. The experiment in a line: Antibacterial activity against imipenem-non resistant Escherichia coli BL21(DE3) after 18 hrs by twofold serial broth dilution method. The class given is functional. Put shortly:
(§1)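 Two-fold serial broth dilution MIC per CLSI, 10-point dilutions in Iso-Sensitest broth, 2 mL tubes. BL21 grown 5 h at 37°C in LB (kanamycin 30 μg/mL for pET-9a VIM-2 transformants). Inoculum 5 × 10^5 CFU/mL; shaken ≥18 h at 37°C aerobically.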

In assay [4] the test system is Escherichia coli. Put plainly: Bacteriostatic activity against imipenem-resistant Escherichia coli BL21(DE3) expressing VIM2 gene at […] after 24 hrs by broth microdilution method. The class given is functional. On the technique in general: Broth dilution looks for growth in wells or tubes with falling amounts of substance.
Assay [5] has as its system Escherichia coli BL21(DE3). The experiment in a line: Inhibition of VIM2 in imipenem-resistant Escherichia coli BL21(DE3) assessed as potentiation of imipenem-induced bactericidal activity at 4.5 ug/mL after 18 hrs by checkerboard microdilution method. Put shortly:
(§2)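 Checkerboard in 96-well plates, 0.2 mL. […] BL21/VIM-2 pre-grown 5 h at 37°C with kanamycin; inoculum 1 × 10^6 CFU/mL. Shaken ≥18 h at 37°C. MIC read per CLSI; synergy by ΣFIC; QC strain ATCC 35218.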

In assay [6] the test system is Escherichia coli BL21(DE3). The experiment in a line: Inhibition of VIM2 in imipenem-resistant Escherichia coli BL21(DE3) assessed as potentiation of imipenem-induced bactericidal activity at 8.9 ug/mL after 18 hrs by checkerboard microdilution method. The essentials: as §2
Assay [7] deals with Escherichia coli. Put plainly: Bacteriostatic activity against imipenem-non resistant Escherichia coli BL21(DE3) at […] after 24 hrs by broth microdilution method. The assay is classed as functional.
In assay [8] the test system is Escherichia coli. Put plainly: Bactericidal activity against imipenem-resistant Escherichia coli BL21(DE3) expressing VIM2 gene at […] after 6 hrs by broth microdilution method. The class given is functional.
A short description of assay [9]: Inhibition of VIM2 using nitrocefin as substrate at 15 uM after 15 mins by microtiter plate assay.
Assay [10] can be described thus: Inhibition of IMP1 using nitrocefin as substrate at 140 uM after 15 mins by microtiter plate assay.
Assay [11] relates to Escherichia coli BL21(DE3). Put plainly: Inhibition of VIM2 in imipenem-resistant Escherichia coli BL21(DE3) assessed as potentiation of imipenem-induced bactericidal activity at 50 uM after 18 hrs by twofold serial broth dilution method.
Assay [12] deals with Escherichia coli. Put plainly: Bactericidal activity against imipenem-non resistant Escherichia coli BL21(DE3) at […] after 6 hrs by broth microdilution method. The assay is classed as functional.
A short description of assay [13]: Inhibition of VIM2 using CCF2 as substrate at 36 uM after 15 mins by FRET assay. Put shortly: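 FRET endpoint assay in 50 mM HEPES, 50 μM ZnSO4, 0.05% Brij 35, pH 7.1. VIM-2 (0.1 nM final) preincubated 15 min at RT with compound. CCF2-FA added to 10 μM final, 25 min at RT, stopped with EDTA. Excitation 409 nm, emissions 460 and 535 nm, read as ratio. Triplicate dilution series starting at 56 μM nominal.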

Assay [14] relates to Escherichia coli BL21(DE3). The experiment in a line: (§3) Inhibition of VIM2 in imipenem-resistant Escherichia coli BL21(DE3) assessed as potentiation of imipenem-induced bactericidal activity at […] after 18 hrs by checkerboard microdilution method.
The test system of assay [15] is Escherichia coli. The experiment in a line: Selectivity ratio of MIC for imipenem-resistant Escherichia coli BL21(DE3) expressing VIM2 gene to MIC for imipenem-non resistant Escherichia coli BL21(DE3). The assay is classed as functional.
Another assay concerns Enterobacter cloacae. Put plainly: Inhibition of Enterobacter cloacae AmpC using nitrocefin as substrate at 25 uM after 15 mins by microtiter plate assay.
Assay [16] is described as follows: Inhibition of TEM-1 using nitrocefin as substrate at 25 uM after 15 mins by microtiter plate assay.
For assay [17], the system named is Escherichia coli. The experiment in a line: Antibacterial activity against imipenem-resistant Escherichia coli BL21(DE3) expressing VIM2 gene after 18 hrs by twofold serial broth dilution method. The class given is functional. Put shortly: as §1
The subject of assay [18] is Escherichia coli. The experiment in a line: Bactericidal activity against imipenem-non resistant Escherichia coli BL21(DE3) at […] up to 6 hrs by broth microdilution method. The assay is classed as functional.
Assay [19] concerns Escherichia coli. Put plainly: Bactericidal activity against imipenem-resistant Escherichia coli BL21(DE3) expressing VIM2 gene at […] up to 6 hrs by broth microdilution method. The class given is functional.
Assay [20] can be described thus: Inhibition of VIM2 using CCF2 as substrate after 15 mins by FRET assay.
Assay [21] can be described thus: Inhibition of IMP1 using nitrocefin as substrate at 56 uM after 15 mins by microtiter plate assay.
A short description of assay [22]: Inhibition of VIM2 using CCF2 as substrate at 44 uM after 15 mins by FRET assay. Put shortly:
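VIM-2 (0.1 nM final) in 50 mM HEPES, 50 μM ZnSO4, 0.05% Brij 35, pH 7.1, preincubated 15 min at RT with compound; CCF2-FA added to 10 μM, 25 min at RT, stopped with EDTA. Ratiometric fluorescence read at excitation 409 nm, emission 460/535 nm. Triplicate ten-point 1:3 dilutions; IC50 from four-parameter fit of ratio data.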

Assay [23] is described as follows: Inhibition of IMP1 using nitrocefin as substrate after 15 mins by microtiter plate assay.
Assay [24] can be described thus: Inhibition of VIM2 using nitrocefin as substrate after 15 mins by microtiter plate assay.
Assay [25] can be described thus: Inhibition of VIM2 using nitrocefin as substrate by rapid dilution method.
The nature of assay [26]: Inhibition of VIM2 using nitrocefin as substrate at 56 uM after 15 mins by microtiter plate assay.
In assay [27] the test system is Escherichia coli. Put plainly: Bactericidal activity against imipenem-non resistant Escherichia coli BL21(DE3) at […] after 24 hrs by broth microdilution method. The class given is functional.
Assay [28] has as its system Escherichia coli BL21(DE3). The description is as §3. The source holds these as a separate data set.
Assay [29] concerns Escherichia coli. Put plainly: Bactericidal activity against imipenem-resistant Escherichia coli BL21(DE3) expressing VIM2 gene at […] after 24 hrs by broth microdilution method. The class given is functional.
Assay [30] deals with Escherichia coli BL21(DE3). The experiment in a line: Inhibition of VIM2 in imipenem-resistant Escherichia coli BL21(DE3) assessed as potentiation of imipenem-induced bactericidal activity at 4.2 ug/mL after 18 hrs by checkerboard microdilution method. The essentials:
as §2

A short description of assay [31]: Inhibition of IMP1 in Escherichia coli.

≈ marks a conversion by molar mass, not a printed value. Calls of active or inactive are those of the source. The rule behind the calls is not given here.

In general, IC50 refers to the point on the concentration scale where inhibition reaches its midpoint. Read a low IC50 as greater potency. For the molecule 4-CHLOROMERCURIBENZOIC ACID, the IC50 in assay [1] and in assay [2] was greater than 25 µM in each case.
As usually defined, the MIC is the lowest concentration that inhibits growth of the organism. Low values mean greater potency, high ones weaker potency. As for `C[C@@H](O)[C@H]1C(=O)N2C(C(=O)O)=C(SCCNC=N)C[C@H]12` [IMIPENEM ANHYDROUS], inhibition of growth against Escherichia coli [3] (MIC) required 0.2 µg/mL (≈ 0.668 µM).
A word on the inhibition: it is the drop in the measured response relative to a control, in per cent. A lower inhibition goes with a response near the control. Consider 4-[sequence] ACID, for which the result in the assay with Escherichia coli [4], with Escherichia coli [7], in the assay with Escherichia coli [8] and in the assay with Escherichia coli [12] was inactive. Also, the outcome (in assay [5]; in assay [6]; in assay [11]; in [14]; in the assay on Escherichia coli [18]; in the assay on Escherichia coli [19]) was Active. For the same molecule, the inhibition in assay [9] turned out to be 80%; in assay [10], 0%; in [13], 83%; in the assay on Enterobacter cloacae, 0%; in assay [16], 0%. Besides, in the assay on Escherichia coli [15], the Ratio came out at 9. Besides, the minimal inhibitory concentration (MIC) against Escherichia coli [17] and against Escherichia coli [3] was 17.9 µg/mL in each case.
As a reminder, the Ki is the dissociation constant of the complex between target and ligand, obtained from inhibition or displacement. Low values mean tighter binding, high ones weaker binding. Turning to `COCc1nn[nH]c1CNS(=O)(=O)c1ccc(I)cc1`, the IC50 is 4.1 µM in assay [20]; greater than 56 µM in assay [23]; greater than 25 µM in assay [1]; 7.3 µM in assay [24]; greater than 25 µM in assay [2]. Further, the inhibition in [21] was found to be 0%; in [22], 90%; in the assay on Enterobacter cloacae, 0%; in [16], 0%; in assay [26] it was 74%. Further, the result in [11] was inactive. Also, the MIC in the assay with Escherichia coli [17] and with Escherichia coli [3] was greater than 60 µg/mL throughout. In addition, the Ki in assay [25] came out at 1.41 µM.
`Cc1ccc(Cl)cc1N1CCN(Cc2nn[nH]c2CNS(=O)(=O)c2ccc(I)cc2)CC1` yielded an IC50 in assay [24] greater than 56 µM. In addition, the inhibition in assay [26] turned out to be 0%.
Consider `O=S(=O)(NCc1[nH]nnc1CN1CCN(c2ccc(Cl)c(Cl)c2)CC1)c1ccc(I)cc1`, for which the IC50 in assay [24] was greater than 56 µM. The molecule also gave an inhibition in assay [26] of 5%.
The matching figures for `CC1(C)OCC(COCc2nn[nH]c2CNS(=O)(=O)c2ccc(I)cc2)O1` (stereo not given): greater than 56 µM and 31%.
For `O=C1c2c(O)ccc(O)c2C(=O)c2c(NCCNCCO)ccc(NCCNCCO)c21`, the result in the assay on Escherichia coli [4], in the assay on Escherichia coli [27], in the assay with Escherichia coli [7] and in the assay on Escherichia coli [29] was inactive. For the same molecule, the result in assay [28], in [11], in assay [14] and in assay [30] was Active.
For the molecule `Cn1cc(Cc2nn[nH]c2CNS(=O)(=O)c2ccc(I)cc2)c2ccccc21`, the half-maximal inhibitory concentration (IC50) in assay [24] is greater than 56 µM. The inhibition in assay [26] turned out to be 11%.
Turning to `O=C(O)CC(Cc1ccccc1Cl)C(=O)O` (stereo not given), the values for the concentration for half-maximal inhibition (IC50) in [20], in assay [23] and in [24] were 50 µM, 1.6 µM and 33 µM, respectively. Besides, the results for the Ki in assay [23] and in assay [31] were 1.6 µM and 3.3 µM, respectively.
With `C#CCCOCc1nn[nH]c1CNS(=O)(=O)c1ccc(I)cc1`, the 50% inhibitory concentration (IC50) in assay [20] was 1.3 µM; in [23], greater than 56 µM; in [1], greater than 25 µM; in assay [24], 3.3 µM; in [2], greater than 25 µM. In addition, the inhibition in [21] came to 0%; in assay [22], 76%; in the assay with Enterobacter cloacae it was 0%; in [16] it was 0%; in [26] it was 79%. The result in [11] was inactive. For the same molecule, the MIC in the assay on Escherichia coli [17] and in the assay on Escherichia coli [3] was greater than 60 µg/mL in each case. In assay [25], this molecule showed a Ki of 0.41 µM.

(Values after ChEMBL document CHEMBL1154107, “Inhibitors of VIM-2 by screening pharmacologically active and click-chemistry compound libraries” (Bioorg Med Chem, 2009).)
